From ChEMBL document CHEMBL3352779, “Synthesis and biological evaluation of 4-aza-2,3-dihydropyridophenanthrolines as tubulin polymerization inhibitors” (Bioorg Med Chem Lett, 2014)
Calls of active or inactive are those of the source. No cut-off for these calls is given here.

Experiments:
HeLa [1] = test: Antiproliferative activity against human HeLa cells after 48 hrs by SRB assay; assay type: functional
In short: (§1)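 Sulforhodamine B growth assay run on MIAPACA, MCF-7 and HeLa human cancer lines, with etoposide and podophyllotoxin as positive controls. Potency expressed as GI₅₀.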

[2] = (§2) Antiproliferative activity against human MiaPaCa cells after 48 hrs by SRB assay; assay type: functional; settings: MIA PaCa-2, 48 h; in short: as §1
MCF7 = test: Antiproliferative activity against human MCF7 cells after 48 hrs by SRB assay; assay type: functional; in short: as §1
Tubulin (Homo sapiens) [3] = molecular target: T1, Tubulin (Homo sapiens) (UniProt P68371+Q9H4B7+P0DPH7+P68366+Q13509+Q71U36+P04350+Q3ZCM7+P07437+P68363+Q9BQE3+Q6PEY2+Q13885+Q9BVA1+Q9BUF5); test: Inhibition of tubulin polymerization in human HeLa cells assessed as increase of tubulin soluble fraction at 5 uM after 24 hrs by immunoblot analysis; assay type: cell-based
In short: (§3)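 HeLa cells treated at 5 µM for 24 h, then permeabilized. Soluble and polymerized tubulin fractions collected separately and analysed by immunoblotting, with DMSO-treated cells as control.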

Tubulin = Tubulin (Bos taurus, UniProt Q6B856+Q862L2+Q862F3); test: Inhibition of bovine brain tubulin polymerization measured for 1 hr at 1 min intervals by fluorescence assay
HeLa [4] = test: Cell cycle arrest in human HeLa cells assessed as accumulation of cells at G2/M phase at 5 uM after 24 hrs by FACS analysis (Rvb =33.25 %); assay type: functional
Tubulin (Homo sapiens) [5] = molecular target: T1, Tubulin (Homo sapiens); test: Induction of tubulin polymerization in human HeLa cells assessed as increase of tubulin polymerized fraction at 5 uM after 24 hrs by immunoblot analysis; assay type: cell-based; in short: as §3
HeLa [6] = test: Disruption of microtubule network in human HeLa cells at 5 uM after 24 hrs by immunohistochemistry; assay type: cell-based
In short: (§4)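 HeLa cells exposed to 5 µM for 24 h, then fixed and stained with anti-tubulin antibody, with DAPI counterstain. Merged tubulin/DAPI fluorescence images examined for microtubule network and nuclear condensation.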

HeLa [7] = test: Mitotic arrest in human HeLa cells assessed as cell rounding at 5 uM after 24 hrs by immunohistochemistry; assay type: functional, cell-based; in short: as §4
MiaPaCa = test: as §2; assay type: functional; in short: as §1

| SMILES | GI50 (HeLa [1]) | GI50 [2] [nM] | GI50 (MCF7; MCF7, 48 h) [nM] | other results |
| --- | --- | --- | --- | --- |
| COc1ccc(C2C3=C(COC3=O)Nc3c2c2cccnc2c2ncccc32)cc1OC (stereo not given) | 40 nM | 5900 | 4600 | – |
| COc1cc([C@@H]2c3cc4c(cc3[C@H](O)[C@H]3COC(=O)[C@H]23)OCO4)cc(OC)c1OC [PODOFILOX] | 710 nM | 500 | 230 | inhibition (Tubulin (Homo sapiens) [3]): Active |
| COc1ccc(OC)c(C2C3=C(COC3=O)Nc3c2c2cccnc2c2ncccc32)c1 (stereo not given) | < 10 nM | 100 | 8400 | IC50 (Tubulin): 2000 nM; Activity (HeLa [4]): 73.77% |
| COc1cc(C2C3=C(COC3=O)Nc3c2c2cccnc2c2ncccc32)cc(OC)c1OC (stereo not given) | 100 nM | 2800 | 1700 | – |
| COc1ccc(C2C3=C(COC3=O)Nc3c2c2cccnc2c2ncccc32)c(O)c1 (stereo not given) | 7000 nM | 9800 | 9700 | – |
| CC(=O)O[C@H]1C(=O)[C@@]2(C)[C@H]([C@H](OC(=O)c3ccccc3)[C@]3(O)C[C@H](OC(=O)[C@H](O)[C@@H](NC(=O)c4ccccc4)c4ccccc4)C(C)=C1C3(C)C)[C@]1(OC(C)=O)CO[C@@H]1C[C@@H]2O | – | – | – | Activity (Tubulin (Homo sapiens) [5]): Active |
| Cc1ccc(O)c(C2C3=C(COC3=O)Nc3c2c2cccnc2c2ncccc32)c1 (stereo not given) | 600 nM | 1900 | – | GI50 (MCF7): inactive |
| Cc1cccc(C2C3=C(COC3=O)Nc3c2c2cccnc2c2ncccc32)c1O (stereo not given) | 200 nM | 500 | 10300 | – |
| COc1ccc(F)c(C2C3=C(COC3=O)Nc3c2c2cccnc2c2ncccc32)c1 (stereo not given) | < 10 nM | 20 | 10 | Activity (HeLa [6]): Active; IC50 (Tubulin): 830 nM; Activity (HeLa [7]): Active; Activity (HeLa [4]): 82.04%; inhibition (Tubulin (Homo sapiens) [3]): Active |
| COc1ccc(C2C3=C(COC3=O)Nc3c2c2cccnc2c2ncccc32)c(OC)c1OC (stereo not given) | 160 nM | 3700 | 8200 | – |
| O=C1OCC2=C1C(c1ccc(F)c(F)c1)c1c(c3cccnc3c3ncccc13)N2 (stereo not given) | 30 nM | 500 | < 10 | Activity (HeLa [6]): Active; IC50 (Tubulin): 920 nM; Activity (HeLa [7]): Active; Activity (HeLa [4]): 76.44%; inhibition (Tubulin (Homo sapiens) [3]): Active |
| O=C1OCC2=C1C(c1cc(Br)ccc1O)c1c(c3cccnc3c3ncccc13)N2 (stereo not given) | 1760 nM | 5400 | 9200 | – |
| COc1cc(C2C3=C(COC3=O)Nc3c2c2cccnc2c2ncccc32)cc(OC)c1O (stereo not given) | 1700 nM | 100 | 2100 | – |
| COc1ccc(C2C3=C(COC3=O)Nc3c2c2cccnc2c2ncccc32)cc1F (stereo not given) | 800 nM | 1200 | 6400 | – |
| O=C1OCC2=C1C(c1cc(F)c(F)c(F)c1)c1c(c3cccnc3c3ncccc13)N2 (stereo not given) | 2500 nM | – | – | GI50 (MiaPaCa): inactive; GI50 (MCF7): inactive |
| O=C1OCC2=C1C(c1ccc(O)c(Cl)c1)c1c(c3cccnc3c3ncccc13)N2 (stereo not given) | 300 nM | 900 | 7700 | – |
| O=C1OCC2=C1C(c1ccc(C(F)(F)F)cc1)c1c(c3cccnc3c3ncccc13)N2 (stereo not given) | 2600 nM | 700 | 60 | – |
| COc1cc([C@@H]2c3cc4c(cc3[C@@H](O[C@@H]3O[C@@H]5CO[C@@H](C)O[C@H]5[C@H](O)[C@H]3O)[C@H]3COC(=O)[C@H]23)OCO4)cc(OC)c1O [ETOPOSIDE] | 640 nM | 1300 | 250 | – |
| O=C1OCC2=C1C(c1ccc(F)cc1)c1c(c3cccnc3c3ncccc13)N2 (stereo not given) | 150 nM | – | – | GI50 (MiaPaCa): inactive; GI50 (MCF7): inactive |
| O=C1OCC2=C1C(c1cccc(Cl)c1)c1c(c3cccnc3c3ncccc13)N2 (stereo not given) | inactive | 13600 | – | GI50 (MCF7): inactive |
| O=C1OCC2=C1C(c1cc(Cl)ccc1O)c1c(c3cccnc3c3ncccc13)N2 (stereo not given) | 300 nM | – | – | GI50 (MiaPaCa): inactive; GI50 (MCF7): inactive |
| COc1ccc(C2C3=C(COC3=O)Nc3c2c2cccnc2c2ncccc32)cc1 (stereo not given) | 4200 nM | 3400 | 4600 | – |
| O=C1OCC2=C1C(c1ccc(O)c(Br)c1)c1c(c3cccnc3c3ncccc13)N2 (stereo not given) | < 10 nM | 2000 | 7600 | – |
